Compounds with a hit are over-represented: about 0.96% of the library has one in this group of screens.
RPL19A TOR yeast – alters RPL19A-GFP fluorescence in TOR pathway yeast screen. AID 2025. percent response vs DMSO, % at 10 µM. hit rate 0.3% among 330,000. S. cerevisiae RPL19A-GFP strain, flow cytometry, 3 h; stronger effect = lower value;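 active means percent response vs DMSO below 50%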;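 further: median channel GFP fluorescence of the barcoded RPL19A-GFP strain; ratio of sample median GFP to plate DMSO average so 100% = DMSO; lower means less RPL19A-GFP as with rapamycin TOR inhibition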
T cell HTS – T cell immune modulators affecting CD8 T cell-vesicle binding. hit rate 0.068% among 330,000. response (vesicle binding), % at 7 µM. AID 2052. 2C CD8+ T cell-vesicle binding, flow cytometry; stronger effect = lower value;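 active means response, share of CD8 T cells binding vesicles, and their 90th percentile fluorescence all below set limits, cut at about 80% in these data, passing the limit was not always enough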;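 further: values below 100% mean blocked vesicle binding to the CD8+ T cells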
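incubation = binding step 1.5 h, 37 °C, antibody labelling 20 min, ice | test system = 2C mouse CD8+ T cells | read-out basis = percent CD8+ FL2 mean versus row control | controls = Peptide-free naked vesicles (low) and QL9 vesicles with 0.7% DMSO vehicle (high) | detection = flow cytometry of vesicle-bound cells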
AGP1 TOR yeast – alters AGP1-GFP fluorescence in TOR pathway yeast screen; hit rate 0.02% among 320,000; S. cerevisiae AGP1-GFP multiplex flow cytometry, 3 h; GFP as percent of DMSO wells; AID 2066; GFP response vs DMSO, % at 10 µM;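 active means GFP response relative to DMSO above a set limit, near screen average plus 3 SD, cut at about 150% in these data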;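 further: median GFP channel fluorescence of the gated AGP1 strain per well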
LAP4-GFP MLPCN – yeast TOR pathway LAP4-GFP modulation; hit rate 0.34% among 320,000; S. cerevisiae LAP4-GFP multiplex, flow cytometry GFP, 3 h; median GFP as percent of DMSO wells; GFP response vs DMSO, % at 10 µM; AID 2023;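 active means GFP response vs DMSO above a set limit, about the screen mean plus 3 SD, cut at about 150% in these data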
MEP2-GFP yeast – modulators of TOR pathway MEP2-GFP in S. cerevisiae; S. cerevisiae MEP2-GFP strain, flow cytometry GFP, 3 h; 100% = DMSO control level; GFP response vs DMSO, % at 10 µM; AID 2016; hit rate 0.51% among 330,000;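 active means GFP response versus DMSO above a set limit, roughly screen mean plus 3 SD, cut at about 180% in these data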;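 further: median GFP fluorescence of the barcode-gated MEP2-GFP cells per well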
CIT2-GFP yeast – yeast TOR pathway CIT2-GFP modulation. GFP response vs DMSO, % at 10 µM. S. cerevisiae CIT2-GFP strain, flow cytometry, 3 h; 100 means same as DMSO wells. hit rate 0.065% among 320,000;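 active means GFP response relative to DMSO above a set limit, near the screen mean plus 3 SD, cut at about 150% in these data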;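 further: ratio of well median GFP fluorescence to mean of DMSO wells on the plate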
LAP4-GFP pick2 – yeast LAP4-GFP modulation, second cherry pick; shares compounds with LAP4-GFP MLPCN; S. cerevisiae LAP4-GFP strain, flow cytometry GFP, 3 h; GFP response vs DMSO, % at 10 µM; hit rate 20% among 590; AID 2621;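 active means GFP signal as percent of the solvent control above about 150%, meaning raised reporter expression, limit read from the data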;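 further: ratio of well median GFP fluorescence to plate DMSO mean so 100% = DMSO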
MEP2 cherry2 – second confirmation of modulators of TOR reporter MEP2-GFP in yeast; shares compounds with LAP4-GFP MLPCN; S. cerevisiae MEP2-GFP strain, flow cytometry GFP, 3 h; GFP response vs DMSO, % at 10 µM; hit rate 10% among 590; AID 2622;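 active means GFP signal above 150% of the solvent control wells, that is a rise of more than half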;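 further: median channel GFP fluorescence of all gated yeast cells per well; ratio of median GFP to plate DMSO average so 100% = DMSO level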
RPL19A-GFP pick2 – yeast RPL19A-GFP TOR reporter modulation, second cherry pick. hit rate 3% among 590. GFP response vs DMSO, % at 10 µM. S. cerevisiae RPL19A-GFP strain, flow cytometry GFP, 3 h; stronger effect = lower value; 100% means same as DMSO wells. shares compounds with LAP4-GFP MLPCN;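 active means under 65% GFP response relative to DMSO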;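 further: median GFP channel fluorescence per well over the all cells gate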
CIT2 GFP CP2 – reconfirmed modulator of CIT2-GFP TOR reporter in yeast; shares compounds with LAP4-GFP MLPCN; S. cerevisiae CIT2-GFP strain, flow cytometry GFP, 3 h; DMSO control wells read 100%; GFP response vs DMSO, % at 10 µM; hit rate 8% among 590; AID 2624;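 active means GFP response vs DMSO above about 150%, limit read from the data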;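 further: median green fluorescence per well over all gated yeast cells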
AGP1-GFP pick2 – reconfirmed modulator of AGP1-GFP TOR reporter in yeast | shares compounds with LAP4-GFP MLPCN | S. cerevisiae AGP1-GFP strain, flow cytometry GFP, 3 h | percent response vs DMSO, % at 10 µM | 590 tested, under 10 active;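 active means over 150 percent of DMSO response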;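 further: median GFP channel fluorescence over all cells without mother daughter split; sample median GFP divided by mean DMSO control so 100% equals DMSO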
Yeast autofluor – yeast s288c autofluorescence artifact, counter-screen; fluorescence change (kMESF span) at 33 µM; S. cerevisiae s288c, 520 nm autofluorescence, flow cytometry, 3 h; stronger effect = higher value; zero means same as solvent-only cells; 610 tested, under 10 active; shares compounds with LAP4-GFP MLPCN; AID 2757;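 active means fluorescence span over the dose series, or activity score, above about 33, limit read from the data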
s288c autofl DR – TOR screen hit shows autofluorescence in yeast s288c; shares compounds with LAP4-GFP MLPCN; S. cerevisiae s288c parental, compound autofluorescence, flow cytometry, 3 h; fluorescence change (span) at 33 µM; 110 tested, under 10 active;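 active means fluorescence change span, or the activity score built from it, above 25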
TORC1 bypass gr – wildtype yeast growth loss with TORC1 bypass cells unaffected | shares compounds with LAP4-GFP MLPCN | S. cerevisiae BY4741 spot growth rating, 48-72 h; stronger effect = lower value | growth rating (0-3) at 30 µM | 120 tested, under 10 active;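 active means growth rating at most 1 for wild type yeast while the TORC1 bypass strain still grows fully, rated 3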
* marks the source's active call; other numbers are inactive results; i = inactive; nt = no result shown.

SMILES	RPL19A TOR yeast	T cell HTS	AGP1 TOR yeast	LAP4-GFP MLPCN	MEP2-GFP yeast	CIT2-GFP yeast	LAP4-GFP pick2	MEP2 cherry2	RPL19A-GFP pick2	CIT2 GFP CP2	AGP1-GFP pick2	others
O=C(COC(=O)CSc1ccc([N+](=O)[O-])cc1)NCCc1ccccc1	95	447	102	109	91	104	nt	nt	nt	nt	nt
Cc1[nH]c2c(C)cccc2c1CN1CCC(CO)(Cc2ccccc2)CC1	99	101	109	102	102	113	nt	nt	nt	nt	nt
CCOC(=O)c1ccc(NC(=O)Nc2ncc(Cl)cc2Cl)cc1	63	336	62	79	89	81	97	112	65	100	66
O=C(O)CCNS(=O)(=O)c1cccc2nsnc12	102	318	105	94	99	101	nt	nt	nt	nt	nt
O=C(CNC(=O)c1[nH]cnc1C(=O)NC(c1ccccc1)c1ccccc1)OCc1ccccc1	97	517	91	98	94	84	nt	nt	nt	nt	nt
Cc1oc2c(CN3CCOCC3)c(O)ccc2c(=O)c1-c1ccccc1	95	415	105	95	102	99	nt	nt	nt	nt	nt
O=[N+]([O-])c1cc(Cl)c2cccnc2c1O	101	185	127	202*	120	102	nt	nt	nt	nt	nt	Yeast autofluor=0.31;s288c autofl DR=0.57;TORC1 bypass gr=3
CCN1CCN(c2cc(C)c3cc(NC(=O)c4cccc(OC)c4)ccc3n2)CC1	60	449	49	100	154	90	102	96	101	118	99
COc1cccc2cc(-c3nc4ccccc4o3)c(=O)oc12	56	266	67	114	103	85	105	102	60*	98	65	Yeast autofluor=0.71
NC(=O)c1ccccc1OCC(=O)Nc1ccc(Cl)c(Cl)c1	99	256	98	107	97	94	nt	nt	nt	nt	nt
CC(=O)Oc1oc(-c2ccccc2)nc1C=Nc1ccccc1	104	292	89	140	94	97	nt	nt	nt	nt	nt	Yeast autofluor=-0.1
COc1ccc(C(C)=O)cc1CC(=O)Nc1cccc(S(=O)(=O)N2CCOCC2)c1	100	385	104	105	97	100	nt	nt	nt	nt	nt
COc1ccc(N2CCN(C(=O)c3ccc(C)cc3)CC2)c([N+](=O)[O-])c1	95	233	94	97	91	86	nt	nt	nt	nt	nt
O=C(Cn1cccc1C(=O)c1ccccc1)NCCC1=CCCCC1	51	290	23	90	158	98	99	100	98	110	106
Cc1c(C)c2ccc(Oc3ccc([N+](=O)[O-])cc3C(F)(F)F)c(C)c2oc1=O	101	271	102	101	106	92	101	105	103	103	100	Yeast autofluor=0.1
O=C1C=CC(=O)N1c1ccc(OC(F)F)cc1	87	514	77	152*	87	72	206*	131	87	118	88	Yeast autofluor=1.7
COc1ccc(-c2cc(C)no2)cc1S(=O)(=O)N1CCCN(Cc2ccc(F)cc2)C1	52	347	73	87	129	103	100	100	99	104	98
N#CCCN1CCN(C2=NC(=O)/C(=C\c3cccs3)S2)CC1	106	785	93	97	103	101	nt	nt	nt	nt	nt
Oc1ccc(CNc2ccc(F)cc2)c2cccnc12	106	328	107	84	109	102	nt	nt	nt	nt	nt
COc1ccc(/C=C2\SC(=O)N(CC(=O)NCCCn3ccnc3)C2=O)cc1	95	304	96	93	97	91	nt	nt	nt	nt	nt
On1ccccc1=S	97	205	99	260*	111	100	181*	118	95	139	95	Yeast autofluor=0.1
O=C(Nc1nc(-c2ccccn2)cs1)C1COc2ccccc2O1 (configuration not stated)	93	499	98	162*	101	102	136	113	102	116	92	Yeast autofluor=0.8;s288c autofl DR=3.5;TORC1 bypass gr=3
COc1ccccc1-c1coc2c(CN3CCN(C)CC3)c(O)ccc2c1=O	101	352	104	101	100	98	nt	nt	nt	nt	nt
CCOC(=O)C1=C(O)c2ccccc2C(=O)/C1=C\c1ccc(CC)cc1	95	373	99	126	109	88	nt	nt	nt	nt	nt
COc1ccc(C(C)=O)cc1COC(=O)c1cnc(Cl)c(Cl)c1	64	171	73	99	135	91	114	126	98	108	108
CC(=O)Nc1ccc(N(C(=O)Cc2cccs2)C(C(=O)NC2CCCC2)c2ccncc2)cc1 (configuration not stated)	104	158	100	105	109	119	nt	nt	nt	nt	nt
Cc1c(OCC(F)(F)F)ccnc1CS(=O)c1nc2ccccc2[nH]1 (configuration not stated)	101	238	85	158*	94	79	122	106	99	105	101
Cn1ncc(S(=O)(=O)Cc2ccccc2)c(Cl)c1=O	100	729	101	161*	94	93	nt	nt	nt	nt	nt	Yeast autofluor=0.2;s288c autofl DR=0.84;TORC1 bypass gr=3
COc1ccc(N/C(=N/c2nc(C)cc(C)n2)NC(=O)c2ccccc2)cc1	106	i	118	111	105	103	nt	nt	nt	nt	nt

Bioassay records deposited in PubChem BioAssay by NMMLSC.
